Experimental data taken from PubChem BioAssay AID651647 (Sanford-Burnham Center for Chemical Genomics, 2012).
In all, about 360,000 compounds went through this assay and about 220 (0.061%) were called active.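 The calls were made as follows: active = GFP/RFP ratio change of at least 30% with cell ATP level not reduced by more than half and red fluorescence within 50% of control; inactive = the rest, inconclusive results apart.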 The list comes from a sample in which actives are over-represented; it also holds similar structures and randomly drawn compounds.

target: Matrix metalloproteinase-14 (Homo sapiens) (UniProt P50281); assay: MT1-MMP activation inhibitors, cellular reporter – HT1080 RFP-PRO-GFP cells, GFP/RFP fluorescence, primary screen (AID 651647); details: overnight, at 20 µM, hits give high values, percent of plate control window, DMSO zero
In short: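 Test system: HT1080 RFP-PRO-GFP cells; Benchmarks: DMSO and RFP-L50D-GFP cell wells; Timing: cells overnight before dosing, compound overnight, 37 °C, 5% CO2; Compound: one 20 µM compound dose with 1% DMSO; Read-out: GFP/RFP fluorescence ratio.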

**Q.** `Cc1cc(-c2nnc(CCC(=O)NC(c3ccccc3)c3ccccc3)o2)no1` was tested. Which GFP/RFP ratio change did it give?
**A.** -0.114% (inactive)

**Q.** How did the GFP/RFP ratio change turn out when `CCOC(=O)N1CCC(c2cc(=O)n(-c3ccccc3)[nH]2)CC1` was run?
**A.** 9.16% (inactive)

**Q.** Which GFP/RFP ratio change does the source give for `COC(=O)c1ccccc1Oc1c(F)c(F)nc(N2CCOCC2)c1F` here?
**A.** 2.7% (inactive)

**Q.** How did the GFP/RFP ratio change turn out when `Cc1ccc(CNC(=O)CC2Sc3ccccc3NC2=O)cc1` (configuration not stated) was run?
**A.** 0.784% (inactive)

**Q.** For `O=P(O)(CP(=O)(c1ccccc1)c1ccccc1)c1ccccc1`, which GFP/RFP ratio change is on record?
**A.** 35.4% (active)

**Q.** Which GFP/RFP ratio change does the source give for `CC1(C)CC(=O)C(C2=NC(C)(C)Cc3ccccc32)=C(O)C1` here?
**A.** -1.97% (inactive)

**Q.** How did the GFP/RFP ratio change turn out when `O=C(CSc1ccc(C(F)(F)F)cc1[N+](=O)[O-])NCCOc1ccccc1` was run?
**A.** -0.0162% (inactive)

**Q.** How did the GFP/RFP ratio change turn out when `O=C1CCCC(O)=C1N=Nc1ccc2ncsc2c1` was run?
**A.** 4.19% (inactive)

**Q.** For `COC(=O)C1C(=O)CC(C)(O)C(C(=O)OC)C1c1ccc2c(c1)OCO2` (configuration not stated), which GFP/RFP ratio change is on record?
**A.** 19% (inactive)

**Q.** For `CNC(=S)N1CCC(NC(=O)C(Cc2ccc(F)cc2)NC(C)=O)CC1` (configuration not stated), which GFP/RFP ratio change is on record?
**A.** -0.719% (inactive)

**Q.** `CN(CC(=O)NC(=O)Nc1ccccc1F)Cc1ccccc1` was tested. Which GFP/RFP ratio change did it give?
**A.** 1.45% (inactive)

**Q.** How did the GFP/RFP ratio change turn out when `CSc1ncccc1C(=O)N1CCCC(Nc2ccc(F)c(F)c2)C1` (configuration not stated) was run?
**A.** 0.99% (inactive)

**Q.** Which GFP/RFP ratio change does the source give for `O=C(Cc1ccccn1)c1ccc(O)cc1O` here?
**A.** -2.78% (inactive)

**Q.** With `COc1cc(NC(=O)CCS(=O)(=O)c2ccc3c(c2)oc(=O)n3C)cc(OC)c1` as the molecule, how does the GFP/RFP ratio change read?
**A.** 0.489% (inactive)

**Q.** For `O=c1ccc2c(-c3ccccc3S(=O)(=O)O)c3ccc(O)c(O)c3oc-2c1O`, which GFP/RFP ratio change is on record?
**A.** 49.3% (active)

**Q.** How did the GFP/RFP ratio change turn out when `CC1(C)CC(O)C(CCC(O)c2ccccc2)C(C)(C)N1` (configuration not stated) was run?
**A.** -4.83% (inactive)

**Q.** For `O=C1CCC(C(=O)N2CCC(O)(c3ccccc3)CC2)CN1CCc1ccccc1` (configuration not stated), which GFP/RFP ratio change is on record?
**A.** -2.93% (inactive)

**Q.** Which GFP/RFP ratio change does the source give for `O=Cc1c(NCCc2cccc(F)c2)c2ccccc2[nH]c1=O` here?
**A.** -3.4% (inactive)

**Q.** How did the GFP/RFP ratio change turn out when `O=[N+]([O-])c1ccc(N2CCNCC2)cc1NCc1cccnc1` was run?
**A.** -8.92% (inactive)

**Q.** For `O=C(CCN1CCN(C/C=C/c2ccccc2)CC1)Nc1cccc(F)c1`, which GFP/RFP ratio change is on record?
**A.** 5.08% (inactive)

**Q.** Which GFP/RFP ratio change does the source give for `CCOC(=O)C1C(c2ccc(OC)c(OC)c2)c2c([nH][nH]c2=O)CC1(C)O` (configuration not stated) here?
**A.** 4.39% (inactive)

**Q.** How did the GFP/RFP ratio change turn out when `O=C(CCc1ccccc1F)N1CCN(c2ccccc2)CC1` was run?
**A.** -1.03% (inactive)

**Q.** With `C/C=N/N(c1ccccc1)c1ccccc1` as the molecule, how does the GFP/RFP ratio change read?
**A.** -0.385% (inactive)

**Q.** For `CCc1ccnc(NC(=O)Nc2ccc(OCc3ccccc3)cc2)c1`, which GFP/RFP ratio change is on record?
**A.** 3.94% (inactive)

**Q.** Which GFP/RFP ratio change does the source give for `CCc1nonc1NC(=O)c1oc2ccc(Cl)cc2c1C` here?
**A.** 3.45% (inactive)

**Q.** Which GFP/RFP ratio change does the source give for `CCn1cc(CCC(=O)NCc2ccc(F)cc2)c2ccccc21` here?
**A.** 1.53% (inactive)

**Q.** `CN(C)CCCn1c(SCc2ccc(Cl)cc2)nnc1-c1ccncc1` was tested. Which GFP/RFP ratio change did it give?
**A.** 1.22% (inactive)

**Q.** `CCOC(=O)C1(O)CC(C)=NN1C(=O)c1cccc(Br)c1` (configuration not stated) was tested. Which GFP/RFP ratio change did it give?
**A.** 7.72% (inactive)

**Q.** How did the GFP/RFP ratio change turn out when `O=C(NNc1c2ccccc2nc2ccccc12)c1cc2ccccc2cc1O` was run?
**A.** 55.7% (active)

**Q.** `CC(Sc1nc2cc(Cl)ccc2s1)C(=O)Nc1ccc2c(c1)OCO2` (configuration not stated) was tested. Which GFP/RFP ratio change did it give?
**A.** 3.37% (inactive)

**Q.** How did the GFP/RFP ratio change turn out when `O=c1[nH]nc(SCCS(=O)(=O)c2ccc(F)cc2)n1-c1ccccc1C(F)(F)F` was run?
**A.** 1.01% (inactive)

**Q.** With `CC1(C)OC(=O)C2=C(C[C@@H](C3CCCCC3)O[C@@H]2c2ccc(Cl)cc2)O1` as the molecule, how does the GFP/RFP ratio change read?
**A.** -0.857% (inactive)

**Q.** With `CC12CCC(C(=O)N(NC(=O)c3ccccc3O)C1=O)C2(C)C` (configuration not stated) as the molecule, how does the GFP/RFP ratio change read?
**A.** 2.09% (inactive)

**Q.** How did the GFP/RFP ratio change turn out when `Cc1cc(-c2nnc(SCC(=O)Nc3ccc(S(N)(=O)=O)cc3)n2N)n[nH]1` was run?
**A.** -2.72% (inactive)

**Q.** How did the GFP/RFP ratio change turn out when `N#Cc1ccc(-c2nc3c(Cl)cc(C(F)(F)F)cn3c2Cc2ccccc2C(F)(F)F)cc1` was run?
**A.** 1.7% (inactive)

**Q.** `COc1ccc(-c2cc(NC(C)=O)c3ncc(-c4cc(OC)c(OC)c(OC)c4)n3c2)cn1` was tested. Which GFP/RFP ratio change did it give?
**A.** -4.94% (inactive)

**Q.** `O=C(COC(=O)COc1ccccc1F)Nc1cccc(S(=O)(=O)N2CCCCC2)c1` was tested. Which GFP/RFP ratio change did it give?
**A.** 4.15% (inactive)

**Q.** For `COc1ccc(/C=C2\CCCC3C2=NN(C(=O)c2scnc2C)C3c2ccc(OC)cc2)cc1` (configuration not stated), which GFP/RFP ratio change is on record?
**A.** -11.9% (inactive)

**Q.** Which GFP/RFP ratio change does the source give for `COC(=O)CN1C(=O)[C@H]2[C@@H](/C=C/c3ccccc3)N3C(=O)CN(Cc4ccccc4)C(=O)[C@@]3(Cc3ccccc3)[C@H]2C1=O` here?
**A.** 2.05% (inactive)

**Q.** Which GFP/RFP ratio change does the source give for `O=C(COC(=O)C1CCN(S(=O)(=O)c2ccc3c(c2)OCCO3)CC1)Nc1ccccc1OC(F)F` here?
**A.** -1.25% (inactive)

**Q.** Which GFP/RFP ratio change does the source give for `CC1(C)CN(Cc2cccnc2)C(=O)[C@H]1CC(=O)Nc1ccc(Br)cc1` here?
**A.** -0.506% (inactive)

**Q.** Which GFP/RFP ratio change does the source give for `CC(C)[C@H](NC(=O)N1CCn2c1nc1ccccc12)C(=O)NCCc1ccccc1` here?
**A.** 1.13% (inactive)

**Q.** `COC(=O)c1cnc(Nc2cc(C)ccc2OC)c2ccccc12` was tested. Which GFP/RFP ratio change did it give?
**A.** -1.73% (inactive)

**Q.** `N/C(=N\c1nc2ccccc2o1)NC(=O)C(Cc1ccccc1)N1C(=O)c2ccccc2C1=O` (configuration not stated) was tested. Which GFP/RFP ratio change did it give?
**A.** -6.5% (inactive)

**Q.** With `COc1ccccc1C1CCN(C(=S)Nc2ccc(Br)cc2)CC1` as the molecule, how does the GFP/RFP ratio change read?
**A.** -1.18% (inactive)

**Q.** How did the GFP/RFP ratio change turn out when `CN(C(=O)c1cccc(NC(=O)C2CCN(C(=O)OC(C)(C)C)CC2)c1)C1CCC1` was run?
**A.** 6.42% (inactive)

**Q.** Which GFP/RFP ratio change does the source give for `CCN(CC)C(=O)Oc1ccc(Br)cc1C(=O)Nc1ccc(F)c(Cl)c1` here?
**A.** -4.63% (inactive)

**Q.** `Cn1c(=S)sc2ccc3ccccc3c21` was tested. Which GFP/RFP ratio change did it give?
**A.** 2.62% (inactive)

**Q.** How did the GFP/RFP ratio change turn out when `NS(=O)(=O)c1ccc(CCNC(=O)CCCn2c(SCC(=O)N3CCCC3)nc3ccsc3c2=O)cc1` was run?
**A.** -1.21% (inactive)

**Q.** For `O=C(COC(=O)c1ccc(S(=O)(=O)N2CCCCCC2)cc1)Nc1ccccc1C(F)(F)F`, which GFP/RFP ratio change is on record?
**A.** -2.08% (inactive)

**Q.** `COc1cccc(NC(=O)Cn2c3ccc(F)cc3c3nc4n(c(=O)c32)CCS4)c1` was tested. Which GFP/RFP ratio change did it give?
**A.** 1.54% (inactive)

**Q.** Which GFP/RFP ratio change does the source give for `C/C(=C\c1ccco1)CN1CCC(N2CCC(C(=O)N3CCOCC3)CC2)CC1` here?
**A.** 0.944% (inactive)

**Q.** For `CCOc1ccc(CCNC(=O)COC(=O)C2CCN(S(=O)(=O)c3ccccc3)CC2)cc1OCC`, which GFP/RFP ratio change is on record?
**A.** 2.91% (inactive)

**Q.** For `Cc1ccc(NC(=O)COc2coc(CN3CCc4ccccc4C3)cc2=O)cc1Cl`, which GFP/RFP ratio change is on record?
**A.** -6.33% (inactive)

**Q.** `CC(=O)c1c(O)cc2n(c1=O)-c1ccc(Cl)cc1C2(C)C` was tested. Which GFP/RFP ratio change did it give?
**A.** -5.09% (inactive)

**Q.** `Cc1ccc(Nc2ccccc2N)cc1` was tested. Which GFP/RFP ratio change did it give?
**A.** -12% (inactive)

**Q.** Which GFP/RFP ratio change does the source give for `O=C(Cn1cnc2cc([N+](=O)[O-])ccc2c1=O)NC(=O)NCc1ccccc1` here?
**A.** 1.03% (inactive)
